In the library only some 2.6% were active in any assay of this set; here they are far more common.
SENP8 block-1 = blocks human SENP8 cleavage of Nedd8 substrate; Q96LD8; recombinant SENP8, Nedd8 substrate fluorescence; inhibition, % at 20 µM; 360,000 tested, 0.64% active; in the data active means inhibition mostly above about 40%, no sharp cut-off; inactive means mostly below about 27%
Platelet DG rel = platelet dense granule release activity. 300,000 tested, 0.22% active. inhibition, %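 (compounds screened at 7.5 µM in platelet-rich plasma)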. human platelet-rich plasma, SFLLRN dense granule ATP release, luminescence;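 active means mean replicate score, as percent of positive control, at or above 50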
SENP1 FRET inh = SENP1 (human) catalytic domain inhibition | Q9P0U3 | recombinant SENP1 catalytic domain, CyPet-SUMO1-YPet FRET cleavage | inhibition, % at 10 µM | 360,000 tested, 0.21% active;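 active means inhibition at least 30% at 10 µM, raw YFP signal under a set limit, fluorescence ratio 0.5 to 1.5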
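Test system: hSENP1 catalytic domain, recombinant; Amount: 20 pM final SENP1 enzyme; Medium: Tris pH 8 buffer plus EDTA, NaCl, BME, BSA, NP40, catalase; Schedule: 50 min enzyme reaction, room temperature, light-protected; Technique: FRET fluorescence in CFP and YFP emission channels; Controls: no-enzyme wells low, DMSO-plus-enzyme wells high control.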
SENP8 block-2 = SENP8 protease inhibition; Q96LD8; purified SENP8, Z-RLRGG-aminoluciferin cleavage, luminescence; inhibition, % at 10 µM; 330,000 tested, 1.2% active; in the data active means inhibition above about 50%
SENP6 block = inhibitors of human SENP6 protease | Q9GZR1 | Recombinant SENP6 catalytic domain, aminoluciferin luminescence | inhibition, % at 10 µM | 330,000 tested, 1.8% active;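 active means inhibition above about 50% at the single tested dose, limit read from the data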
SENP7 inh = blocks the human protease SENP7. Q9BQF6. recombinant SENP7, Z-RLRGG-aminoluciferin luminescence, 40 min. inhibition, % at 5 µM. 330,000 tested, 1.5% active;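 active means inhibition above about 50% at the single test dose, limit read from the data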
Target sequence (Q9BQF6 706-1050 limits assumed): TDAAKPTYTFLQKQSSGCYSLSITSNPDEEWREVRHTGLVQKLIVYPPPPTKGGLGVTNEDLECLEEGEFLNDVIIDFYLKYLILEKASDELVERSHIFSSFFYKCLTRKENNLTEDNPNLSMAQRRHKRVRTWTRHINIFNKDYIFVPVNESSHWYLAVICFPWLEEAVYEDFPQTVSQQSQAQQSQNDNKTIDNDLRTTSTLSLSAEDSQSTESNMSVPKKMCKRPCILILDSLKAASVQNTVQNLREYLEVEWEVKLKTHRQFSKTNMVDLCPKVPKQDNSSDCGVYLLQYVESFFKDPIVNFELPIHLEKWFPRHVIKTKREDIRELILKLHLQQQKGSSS
SENP8 confirm = confirmation of human SENP8 protease inhibitors. shares compounds with SENP7 inh. Recombinant SENP8, Z-RLRGG-aminoluciferin luminescence, 60 min. inhibition, % at 12.5 µM. 6,200 tested, 40% active. AID 488912;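 active means mean inhibition across replicates above about 50%, limit read from the data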
SENP6 confirm = human SENP6 inhibition, confirmed | shares compounds with SENP7 inh | recombinant SENP6, Z-RLRGG-aminoluciferin luminescence | inhibition, % at 12.5 µM | 6,200 tested, 58% active | AID 488915
SENP7 confirm = confirmation of human SENP7 protease inhibitors; shares compounds with SENP7 inh; recombinant SENP7, Z-RLRGG-aminoluciferin luminescence, 40 min; inhibition, % at 12.5 µM; 6,200 tested, 69% active
Casp3 select = selectivity test for SENP inhibitors: human caspase-3 inhibition; inhibition, % at 12.5 µM; shares compounds with SENP7 inh; purified caspase-3, Z-DEVD-aminoluciferin luminescence, 60 min; 6,200 tested, 60% active; AID 488918;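 active means mean inhibition above about 50%, limit read from the data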
Target sequence (P42574 28-227 limits assumed): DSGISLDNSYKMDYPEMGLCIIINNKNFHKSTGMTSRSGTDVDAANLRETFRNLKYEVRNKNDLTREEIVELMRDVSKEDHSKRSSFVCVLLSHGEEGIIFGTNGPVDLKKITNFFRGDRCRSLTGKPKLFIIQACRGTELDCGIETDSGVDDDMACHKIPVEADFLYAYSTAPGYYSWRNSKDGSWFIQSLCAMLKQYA
Luc interf = luminescence interference (SENP counter-screen) | shares compounds with SENP7 inh | Pre-incubated SENP8/Z-RLRGG-aminoluciferin, luciferase luminescence interference | inhibition, % at 12.5 µM | 6,200 tested, 39% active | AID 488919;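 active means mean inhibition above about 50% when retested at one dose, limit read from the data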
Large screens that a line does not name were inactive (follow-up assays come after a bar, where shown).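 How the source made its calls, unless noted: active means mean inhibition above about 50% in the one-dose retest (limit read from the data); inactive means the rest.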

CCOc1ccc(NC(=O)CN2CCN(CC(=O)Nc3ccc4c(c3)OCCO4)CC2)cc1	none (no result: Platelet DG rel)
CCCN1C2CCCC1CC(NC(=O)C1CCCCC1)C2 (centres undefined)	none
COC(CNC(=O)c1cccnc1)OC	none
Clc1cccc(OCCN2CCN(CCOc3cccc(Cl)c3)CC2)c1	none
Cc1ccc(C(=O)Nc2ccc3c(c2)OCO3)cc1	SENP6 block 69.3 | SENP8 confirm 68.4 | SENP6 confirm 67.8 | SENP7 confirm 90.5 | Casp3 select 82.8 | Luc interf inactive
COc1cc(OC)cc(C(=O)Nc2ccc(-n3cnnn3)c(C)c2)c1	SENP8 block-2 92.2, SENP6 block 93.8 | SENP8 confirm 68.9 | SENP6 confirm 91.7 | SENP7 confirm 100.8 | Casp3 select 94.9 | Luc interf 91.7
O=C1NC(=O)/C(=C/c2ccc(-c3cccc([N+](=O)[O-])c3)o2)S1	SENP8 block-2 66, SENP6 block 86, SENP7 inh 55 | SENP8 confirm 78 | SENP6 confirm 60 | SENP7 confirm inactive | Casp3 select inactive | Luc interf inactive
FC(F)(F)c1cccc(-c2nc3nc(Cl)c(Cl)nc3[nH]2)c1	SENP8 block-2 93, SENP6 block 95, SENP7 inh 92 | SENP8 confirm 97 | SENP6 confirm 98 | SENP7 confirm 102 | Casp3 select 92 | Luc interf 87
Cc1cccc(CSc2nc(N)c(C#N)c(-c3cccs3)c2C#N)c1	none
CC1CCN(c2ccc(C(=O)Nc3ccc4c(c3)OCO4)cc2[N+](=O)[O-])CC1	none
O=C(O)CCCC(=O)Nc1ccc(OCc2nc3ccccc3s2)cc1	none
Cc1ccc(C(=O)Nc2nnc(S(=O)(=O)N3CCN(c4ccc(F)cc4)CC3)s2)cc1	none
COc1ccccc1N1CCN(/N=C/c2cc(OC)c(O)c(OC)c2)CC1	none
Cn1c(CNC(=O)c2ccc(Cl)cc2)nnc1SCC(=O)N1CCOCC1	none
Cc1ccccc1CN(c1ccc(C(N)=O)cc1)S(C)(=O)=O	none
Cc1ccccc1C(=O)NNC(=O)c1ccc(F)cc1	none
O=C(C1CCC1)N1CCc2cc(S(=O)(=O)NC3CCCc4ccccc43)ccc21 (centres undefined)	SENP7 inh 96.9 | SENP8 confirm inactive | SENP6 confirm inactive | SENP7 confirm inactive | Casp3 select inactive | Luc interf inactive
O=C(OCc1nc2ccccc2s1)c1cccs1	SENP6 block 74 | SENP8 confirm 63 | SENP6 confirm 70 | SENP7 confirm 84 | Casp3 select inactive | Luc interf 64
O=c1c(Cl)c(N2CCCCC2)cnn1-c1nc2ccccc2[nH]1	SENP8 block-2 89, SENP6 block 97, SENP7 inh 97 | SENP8 confirm 96 | SENP6 confirm 96 | SENP7 confirm 102 | Casp3 select 98 | Luc interf inactive
Cc1ccc(C(=O)Nc2ccc3c(c2)OCO3)cc1Cl	SENP7 inh 51 | SENP8 confirm inactive | SENP6 confirm inactive | SENP7 confirm 61 | Casp3 select inactive | Luc interf inactive
O=C(O)COc1ccc(NC(=O)c2cccs2)cc1	none
CN(C(=O)c1ccc(NC(=O)c2ccco2)cc1)c1ccccc1	SENP8 block-2 61.2, SENP6 block 80.8, SENP7 inh 81.4 | SENP8 confirm inactive | SENP6 confirm 69.2 | SENP7 confirm 86.7 | Casp3 select 88.1 | Luc interf 72.1
O=C(c1ccc(-c2ccccc2Cl)o1)N1CCC1	none (no result: Platelet DG rel)
O=C(OC1CCc2ccccc2C1=O)c1ccccc1O (centres undefined)	SENP8 block-2 70, SENP6 block 82, SENP7 inh 80 (no result: Platelet DG rel) | SENP8 confirm 81 | SENP6 confirm 80 | SENP7 confirm 92 | Casp3 select 67 | Luc interf inactive
COc1ccc(NC(=S)NN2C(C)CCCC2C)cc1 (centres undefined)	none
Cc1ccc(CS(=O)(=O)c2ccccc2-c2nnc(-c3ccc(Cl)cc3)o2)cc1	none
O=C(Nc1sc2c(c1C(=O)O)CCC2)c1ccccc1Cl	none
CCCCCc1ccc(-c2ccc(/C=C/C(=O)O)cc2)nc1	SENP6 block 75.5 | SENP8 confirm 76.5 | SENP6 confirm 67.8 | SENP7 confirm 87.9 | Casp3 select inactive | Luc interf inactive
Oc1ccc(-c2cn3cc(C(F)(F)F)ccc3n2)cc1	SENP6 block 55 | SENP8 confirm 58 | SENP6 confirm 52 | SENP7 confirm 83 | Casp3 select 60 | Luc interf 65
Oc1ccc(C=Nc2ccccc2-c2nc3ccccc3[nH]2)c(O)c1	none
CCOC(=O)/C=C(\C)N1N=C(c2ccccc2)CC1c1ccccc1 (centres undefined)	SENP6 block 52 | SENP8 confirm inactive | SENP6 confirm inactive | SENP7 confirm 75 | Casp3 select inactive | Luc interf inactive
CCN(CC)c1ccc(NC(=O)/C=C\c2ccccc2Cl)cc1	none
CCOC(=O)c1cc2c(=O)c3cc(C)ccc3oc2nc1C	SENP8 block-2 71, SENP7 inh 92 | SENP8 confirm inactive | SENP6 confirm inactive | SENP7 confirm inactive | Casp3 select 60 | Luc interf inactive
CC1=NN(c2ccccc2)C(=O)/C1=C\c1ccc(Oc2ccc([N+](=O)[O-])cc2[N+](=O)[O-])cc1	SENP8 block-1 41.1, SENP7 inh 68.4 | SENP8 confirm inactive | SENP6 confirm inactive | SENP7 confirm inactive | Casp3 select inactive | Luc interf inactive
Nc1ccc(Br)c2cccnc12	SENP8 block-2 74.7, SENP6 block 85.4, SENP7 inh 62.3 | SENP8 confirm inactive | SENP6 confirm 63.0 | SENP7 confirm inactive | Casp3 select inactive | Luc interf inactive
Cc1ccc(-c2nn(Cc3ccccc3)cc2/C=C/C(=O)O)cc1	none
CCCN1CCN(CCCNC(=S)Nc2ccc3nc(N4CCN(CC)CC4)cc(C)c3c2)CC1	SENP6 block 89 | SENP8 confirm inactive | SENP6 confirm inactive | SENP7 confirm inactive | Casp3 select inactive | Luc interf inactive
